Assay outcomes: PubChem BioAssay, several laboratories
MT1-MMP act inh: blockers of MT1-MMP proenzyme processing, primary screen, HT1080 RFP-PRO-GFP cells, GFP/RFP fluorescence | Matrix metalloproteinase-14 (Homo sapiens), P50281 | GFP/RFP ratio fluorescence, overnight; percent of plate control window, DMSO zero | GFP/RFP ratio change, % at 20 µM | 360,000 tested, 0.061% active | AID 651647, 2012;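 active means GFP/RFP ratio change of at least 30% with cell ATP level not reduced by more than half and red fluorescence within 50% of control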
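Compound: 20 µM single dose, 1% DMSO / System: HT1080 RFP-PRO-GFP cells / Controls: DMSO and RFP-L50D-GFP cell wells / Read-out basis: GFP/RFP fluorescence ratio / Schedule: overnight compound exposure at 37 °C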
ADAM10 inh: human ADAM10 inhibitors, primary screen, biochemical, QFRET, HTS. Disintegrin and metalloproteinase domain-containing protein 10 (Homo sapiens), O14672. recombinant ADAM10, EDANS/DABCYL FRET peptide cleavage, 3 h. inhibition, % at 7 µM. 370,000 tested, 0.62% active;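 active means inhibition above a per-campaign cutoff equal to the mean of compounds falling between control-based bounds plus 3 SD, cut at about 20% in these data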;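 further: 0% = DMSO wells while the 100% control is not disclosed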
DDE Tn7 FP inh: inhibitors of Tn7 peptide binding to fibrin DD(E), primary screen, biochemical, fluorescence polarization, human fibrin, Tn7 probe | Fibrinogen beta chain (Homo sapiens), P02675 | inhibition, % at 8.3 µM | AID 720508, 2013 | 370,000 tested, 0.13% active | FP displacement of FITC-Tn7 peptide from fibrin DD(E); 0% = median of compound wells per plate;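 active means inhibition above the mean of compounds falling within the control limits plus 3 SD of them, cut at about 14% in these data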;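 further: 0% = plate median of compound wells and 100% = 10 µM Aha-Tn7 peptide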
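Assay system: Fibrin-DD(E) protein isolated from polymerized human fibrin clots; read-out basis: percent inhibition; medium: Tris/NaCl/CaCl2 buffer, pH 7.8; signal: FP measurement; incubation: 10 min plus 3 h, room temperature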
ADAM17 inh: ADAM17 inhibitors, primary screen, biochemical, QFRET | Disintegrin and metalloproteinase domain-containing protein 17 (Homo sapiens), P78536 | recombinant ADAM17, EDANS/DABCYL FRET peptide cleavage | inhibition, % at 6.95 µM | 370,000 tested, 0.83% active;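 active means inhibition above the mean of compounds lying between control limits plus 3 SD, set per campaign, cut at about 8.5% in these data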;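 further: 0% = DMSO-only wells as the low control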
Target sequence (P78536 215-824 limits assumed): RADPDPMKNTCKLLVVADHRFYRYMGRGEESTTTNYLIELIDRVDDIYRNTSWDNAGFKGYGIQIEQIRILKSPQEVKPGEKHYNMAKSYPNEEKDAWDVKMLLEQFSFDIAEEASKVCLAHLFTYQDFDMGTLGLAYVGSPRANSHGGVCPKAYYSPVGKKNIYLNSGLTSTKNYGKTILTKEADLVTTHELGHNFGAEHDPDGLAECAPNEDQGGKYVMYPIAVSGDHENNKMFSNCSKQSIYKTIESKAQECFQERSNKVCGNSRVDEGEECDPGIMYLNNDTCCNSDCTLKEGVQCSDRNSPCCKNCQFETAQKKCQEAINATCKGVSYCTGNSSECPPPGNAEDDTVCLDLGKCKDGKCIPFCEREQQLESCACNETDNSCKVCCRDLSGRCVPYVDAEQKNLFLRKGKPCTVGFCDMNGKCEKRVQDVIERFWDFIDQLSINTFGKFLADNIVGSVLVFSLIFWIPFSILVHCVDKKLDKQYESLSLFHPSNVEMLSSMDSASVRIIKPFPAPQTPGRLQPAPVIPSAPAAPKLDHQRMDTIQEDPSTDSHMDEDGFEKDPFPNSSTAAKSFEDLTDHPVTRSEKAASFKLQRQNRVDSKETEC
Tn6 DDE FP: inhibitors of Tn6 peptide binding to fibrin DD(E), primary screen, biochemical, fluorescence polarization, human fibrin, Tn6 probe; inhibition, % at 8.3 µM; Fibrinogen beta chain (Homo sapiens), P02675; 370,000 tested, 0.21% active; Fibrin DD(E) TRITC-Tn6 fluorescence polarization displacement; AID 720509, 2013;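 active means inhibition above a per-campaign cutoff: mean of compounds within control limits plus 3 SD, cut at about 15% in these data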;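 further: 0% = median of all compound wells on the plate and 100% = blocking peptide control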
Tn7 DDE conf: inhibitors of Tn7 peptide binding to fibrin DD(E), confirmation, biochemical, fluorescence polarization, human fibrin, Tn7 probe; shares compounds with DDE Tn7 FP inh; FP displacement of TRITC-Tn7 peptide from DD(E); 0% set at plate's compound-well median; inhibition, % at 8.3 µM; 460 tested, 5% active;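 active means inhibition above the campaign cutoff, the mean of compounds within control limits plus 3 SD, cut at about 14% in these data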;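 further: 100% = median FP of high control wells holding Aha-Tn7 inhibitor peptide; displacers lower polarization since freed probe rises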
Tn7 DDE ctr: DD(E)-Tn7 binding inhibition, counter-screen. fibrin DD(E), TRITC-Tn7 probe displacement, fluorescence polarization. shares compounds with DDE Tn7 FP inh. inhibition, % at 8.3 µM. 460 tested, 3% active;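 active means inhibition above the cutoff, the mean of compounds lying between the control bounds plus 3 SD of those compounds, cut at about 17% in these data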;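 further: 0% = median of compound sample wells and 100% = excess unlabeled Aha-Tn7 peptide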
* = called active by the depositor; i = inactive; x = not tested or not shown; ! = not confirmed by another sample. Sampled rows, rich in hits. Any-hit rate of the full collection: about 1.6%.

SMILES	MT1-MMP act inh	ADAM10 inh	DDE Tn7 FP inh	ADAM17 inh	Tn6 DDE FP	Tn7 DDE conf	Tn7 DDE ctr
Cc1ccc2c(c1)C1CS(=O)(=O)N(CC(C)C)CN1C2 (configuration not stated)	x	5.3	-4.2	3.0	9.4	x	x
CCN1C(=O)[C@H]2[C@@H](c3ccc(C)cc3)N3C(=O)N(c4ccc(OC)cc4)C(=O)[C@@]3(C)[C@H]2C1=O	-4.6	2.7	16.2*	-2.9	1.2	-6.9	-13.4
COCc1cc(N2CCNC[C@@H]2C)ccc1N1CCS(=O)(=O)CC1	x	-12.9	-1.2	-3.1	-1.8	x	x
Cc1ccccc1NC(=O)COc1coc(CN2CCCc3ccccc32)cc1=O	-13.7	-28.5	15.0*	-7.5	1.8	1.1	-4.3
C=CCOc1ccc2c(c1)CCC1C2CCC2(C)C(O)C(O)CC12 (configuration not stated)	4.6	-8.4	14.4*	-0.7	3.0	3.1	-0.9
C=CCn1c(=O)[nH]c2nc3cc(N=CN(C)C)c(C)cc3nc2c1=O	-92.5	-98.3	23.4*	-37.5	4.4	-7.3	4.6
COc1ccc(N2C(=O)CSC2c2cccc(OC)c2OC)cc1 (configuration not stated)	-0.7	6.3	13.9*	-1.2	-4.4	-2.0	-8.7
CCCN(C(=O)COC(=O)COc1c(C)cccc1C)c1c(N)n(Cc2ccccc2)c(=O)[nH]c1=O	2.6	7.2	13.8*	2.4	-7.2	0.0	-3.0
O=C(c1oc2ccccc2c1N1CCCCC1)N1CCCCC1	-4.6	10.4	14.9*	1.0	6.0	-6.5	-10.1
COc1ccc(CC(=O)NCc2n[nH]c(=S)n2-c2ccccc2OC)cc1	0.6	-1.9	14.7*	-2.2	2.3	-4.0	-15.8
COc1ccc(-c2ccc([C@H]3[C@H]4C=CC[C@@H](C)[C@@H]4C(=O)N3Cc3ccccc3)c(F)c2)cc1OC	-2.5	-5.2	14.2*	0.0	-8.7	1.8	-11.9
C[C@H]1[C@H](N(Cc2ccccc2)Cc2ccccc2)CC[C@@]23CCCN2C(=O)CCC[C@@H]13	x	4.2	-4.2	0.1	-5.7	x	x
COC(=O)[C@]12C[C@H](CC(=O)NCc3ccc(C)o3)C(=O)N(Cc3ccc(Cl)cc3Cl)C1=C[C@H](COCc1ccccc1)O[C@@H]2C	x	8.5	2.5	0.7	2.7	x	x
CC1=CC(C)(C)NC(=S)N1c1cccc(C)c1	1.1	6.8	14.2*!	0.5	5.0	4.7	-6.9
C[C@H]1CN([C@@H](C)CO)C(=O)c2c(c3ccccc3n2C)-c2ccccc2CO[C@H]1CN(C)C(=O)Nc1cccc(F)c1	x	3.8	3.7	-0.1	-1.0	x	x
COc1cccc(OC)c1C(=O)Nc1sc2c(c1C#N)CCC2	-1.8	-4.1	13.8*	-4.2	-2.2	-5.4	-8.9
O=C(CCCN=C1NS(=O)(=O)c2ccccc21)OCC(=O)c1ccccc1	-3.4	-10.3	1.1	1.3	-3.8	x	x
CCC[C@H]1[C@@H](OC(=O)NCc2cccnc2)CC[C@@]23CCCN2C(=O)CCC[C@@H]13	x	-5.5	1.7	-5.1	-2.1	x	x
NC(=O)C(CCc1nc2ccccc2[nH]1)NS(=O)(=O)c1ccccc1 (configuration not stated)	-3.5	-8.4	14.9*	-4.2	4.7	6.2	-0.2
COc1cccc(-c2nnc(SCC(=O)Nc3ccc(OCc4ccccc4)cc3)n2Cc2ccco2)c1	x	8.1	3.6	1.3	-6.0	x	x
COc1ccc(NC(=O)CN(C)C(=O)c2cn(-c3ccccc3)nc2-c2ccc(F)cc2)cc1	-1.5	7.0	2.1	6.7	-6.0	x	x
COc1ccc(CC(NC(C)=O)C(=O)NC2CCN(c3c(Cc4ccccc4)c(C)nc4ncnn34)CC2)c(OC)c1 (configuration not stated)	-0.4	-6.2	14.1*	-1.5	-2.6	8.6	6.0
CCCCn1c(=O)[nH]c2nc3cc(N)ccc3nc2c1=O	-168.3	-28.5	25.1*	-6.6	8.4	-11.8	0.2
COC(=O)c1ccc(N)c2c(N)ccc(C(=O)OC)c12	x	i	-3.3	-163.6	3.5	x	x
CCOc1ccc(C(C)=O)cc1CSc1nnc(-c2ccoc2C)n1N	9.8	1.9	16.5*	-4.1	10.8	8.9	0.8
SMILES	MT1-MMP act inh	ADAM10 inh	DDE Tn7 FP inh	ADAM17 inh	Tn6 DDE FP	Tn7 DDE conf	Tn7 DDE ctr
C[C@@H]1COC(=O)[C@H](Cc2ccc(F)cc2)C/C=C\C[C@@H](CC(=O)NCCO)C(=O)N1	0.7	12.5	15.0*	-4.8	9.1	-6.9	-11.3
Cc1c(C(=O)N/N=C/c2ccccc2Cl)[nH][nH]c1=O	x	0.5	1.3	1.2	7.8	x	x
COc1ccc(/C=C/C(=O)OCC(=O)NC(C)CCc2ccccc2)cc1OC (configuration not stated)	2.2	-119.7	14.0*	-35.0	7.2	1.2	-2.2
O=C(CSc1nc2ccc(Nc3nc(N4CCOCC4)nc(N4CCOCC4)n3)cc2s1)Nc1ccccc1F	1.4	-8.2	15.5*	-7.3	8.5	4.7	-10.3
COCCCNC(=O)c1ccc(Cn2c(=O)c3ccccc3n(CC(=O)NCc3ccco3)c2=O)cc1	-0.4	-0.8	-0.6	-2.8	9.1	x	x
C[C@@H]1CN([C@@H](C)CO)C(=O)CCCn2nncc2CO[C@H]1CN(C)CC1CC1	x	-18.4	3.0	-5.5	1.0	x	x
COc1ccc(NC(=O)CN(C)S(=O)(=O)c2ccc3c(c2)CCCN3C(C)=O)cc1	-6.0	-2.8	1.2	-1.4	8.2	x	x
CN(C)c1ccc(/C=N/NC(=O)c2ccc(CN3CCOCC3)cc2)cc1Br	3.4	-9.1	14.2*	-1.4	-2.7	0.4	0.9
COC(=O)C1=C(C)N(Cc2ccc(Br)cc2)C(=S)NC1c1ccccc1 (configuration not stated)	x	10.8	6.4	4.1	3.2	x	x
CC(C)c1nnc(N2C(=O)C(O)=C(C(=O)c3cccs3)C2c2ccccc2)s1 (configuration not stated)	-112.9	-3.3	30.5*	-3.1	-5.5	3.1	0.0
Cc1cc(C)nc(NS(=O)(=O)c2ccc(N/C=C\C(=O)c3ccc(Cl)cc3)cc2)n1	1.5	-0.3	14.3*	-4.7	0.3	0.8	-7.0
